Experimental data from ChEMBL document CHEMBL3779845, “Synthesis and antitumor activity evaluation of a novel combi-nitrosourea prodrug: Designed to release a DNA cross-linking agent and an inhibitor of O(6)-alkylguanine-DNA alkyltransferase” (Bioorg Med Chem, 2016).

Columns and labels:
[1] = Drug level in PBS treated with 3-(3-(((2-Amino-9H-purin-6-yl)oxy)methyl)benzyl)-1-(2-chloroethyl)-1-nitrosourea by HPLC-UV analysis; assay type: physicochemical; conditions: buffer
Method in brief: (§1)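 Stock dissolved in minimal DMSO, diluted into PBS (pH 7.4) or MEM-EBSS containing 10% FBS plus penicillin/streptomycin to 0.1 mM final. Incubated at 37 °C, with aliquots taken at set times over 8 h and frozen. Medium samples were deproteinized with an equal volume of acetonitrile and centrifuged. Analysis by HPLC-UV on C18, eluting 50% 50 mM ammonium acetate pH 4.5 / 50% methanol at 1.0 mL/min.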

[2] = Retention time of the compound in PBS/MEM-EBSS treated with 3-(3-(((2-Amino-9H-purin-6-yl)oxy)methyl)benzyl)-1-(2-chloroethyl)-1-nitrosourea by HPLC-UV analysis; assay type: physicochemical; conditions: buffer; method in brief: as §1
[3] = Drug level in MEM-EBSS treated with 3-(3-(((2-Amino-9H-purin-6-yl)oxy)methyl)benzyl)-1-(2-chloroethyl)-1-nitrosourea by HPLC-UV analysis; assay type: physicochemical; method in brief: as §1
[4] = Cytotoxicity against human SF126 cells expressing low level of AGT assessed as cell survival after 24 hrs by CCK8 assay; assay type: functional, cell-based; conditions: SF-126, 24 h
Method in brief: (§2)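 Glioma cells kept in MEM-EBSS with 10% FBS, 37 °C, 5% CO2. Seeded 5000 cells/well, grown 24 h, then 24 h drug exposure over a range of concentrations. Read-out: CCK8 (10%, 3 h), A450. Survival % = (A_drug−A_blank)/(A_control−A_blank)×100. Mean ± SD of at least three independent experiments. DMSO or ethanol vehicle kept below 0.1%.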

[5] = Retention time of the compound in PBS/MEM-EBSS by HPLC-UV analysis; assay type: physicochemical; conditions: buffer; method in brief: as §1
SF-126 = assay: Potency index, ratio IC50 of ACNU to ratio IC50 of compound for human SF126 cells expressing low level of AGT; assay type: functional
[6] = Half life of compound in MEM-EBSS by HPLC-UV analysis in presence of 10% fetal bovine serum; assay type: physicochemical; conditions: cattle, MEM-EBSS with 10% fetal bovine serum; method in brief: as §1
[7] = Half life of compound in PBS by HPLC-UV analysis
[8] = Induction of dG-dC cross linking in human SF763 cells expressing high level of AGT assessed as level of dG-dC cross link per mg of DNA at 0.1 mM after 12 hrs by HPLC-ESI-MS/MS analysis; assay type: functional
Method in brief: (§3)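 SF763 glioma cells (mer+, 119 fmol AGT/10^6 cells) in MEM-EBSS/10% FBS were grown to about 90% confluence and exposed for 12 h. DNA was isolated by proteinase K/RNase/phenol-chloroform, then digested with four enzymes and spiked with 15N3-dG-dC. Isotope-dilution HPLC-ESI-MS/MS; dG-dC given as fmol per mg DNA, with DNA estimated from dGuo content. Mean ± SD of triplicates.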

[9] = Cytotoxicity against human SF-767 cells expressing moderate level of AGT assessed as cell survival after 24 hrs by CCK8 assay; conditions: SF767, 24 h
Calf thymus DNA [10] = assay: Induction of dG-dC cross linking in calf thymus DNA assessed as level of dG-dC cross link per mg of DNA at 0.4 mM after 12 hrs by HPLC-ESI-MS/MS analysis; assay type: nucleic-acid assay; conditions: Bos taurus
Method in brief: (§4)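 CT DNA at 1 mg/mL in buffer (10 mM Tris, 50 mM NaCl, 50 mM Na2HPO4, pH 7.4) was given the compound from a DMSO solution and incubated 12 h at 37 °C. DNA was ethanol-precipitated and digested (DNase I, S1 nuclease, alkaline phosphatase, phosphodiesterase I), with 15N3-dG-dC internal standard at 9.6 nM final. Quantitation by isotope-dilution HPLC-ESI-MS/MS in positive SRM mode. Results given as fmol/mg DNA, mean ± SD of triplicates.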

Calf thymus DNA [11] = assay: Induction of dG-dC cross linking in calf thymus DNA assessed as level of dG-dC cross link per mg of DNA at 0.2 mM after 12 hrs by HPLC-ESI-MS/MS analysis; assay type: nucleic-acid assay; conditions: Bos taurus; method in brief: as §4
[12] = Induction of dG-dC cross linking in human SF763 cells expressing high level of AGT assessed as level of dG-dC cross link per mg of DNA at 0.2 mM after 12 hrs by HPLC-ESI-MS/MS analysis; assay type: functional; method in brief: as §3
Calf thymus DNA [13] = assay: Induction of dG-dC cross linking in calf thymus DNA after 12 hrs by HPLC-ESI-MS/MS analysis; assay type: nucleic-acid assay; conditions: Bos taurus
Method in brief: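 Calf thymus DNA at 1 mg/mL in buffer (10 mM Tris, 50 mM NaCl, 50 mM Na2HPO4, pH 7.4) was treated with 0.1, 0.2 or 0.4 mM final for 12 h at 37 °C, then ethanol-precipitated. Digestion with DNase I, S1 nuclease, CIAP and phosphodiesterase I, spiked with 15N3-dG-dC internal standard. Isotope-dilution HPLC-ESI-MS/MS (SRM, positive mode), reported as fmol/mg DNA, mean ± SD of triplicates.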

Calf thymus DNA [14] = assay: Induction of dG-dC cross linking in calf thymus DNA assessed as level of dG-dC cross link per mg of DNA at 0.1 mM after 12 hrs by HPLC-ESI-MS/MS analysis; assay type: nucleic-acid assay; conditions: Bos taurus; method in brief: as §4
[15] = Induction of dG-dC cross linking in human SF763 cells expressing high level of AGT assessed as level of dG-dC cross link per mg of DNA at 0.4 mM after 12 hrs by HPLC-ESI-MS/MS analysis; assay type: functional; method in brief: as §3
[16] = Cytotoxicity against human SF763 cells expressing high level of AGT assessed as cell survival after 24 hrs by CCK8 assay; assay type: functional, cell-based; conditions: SF763, 24 h; method in brief: as §2
[17] = Cytotoxicity against human SF-767 cells expressing high level of AGT assessed as cell death after 24 hrs by CCK8 assay; assay type: functional; method in brief: as §2
[18] = Cytotoxicity against human SF763 cells expressing high level of AGT assessed as cell death after 24 hrs by CCK8 assay; assay type: functional; method in brief: as §2
[19] = Cytotoxicity against human SF126 cells expressing low level of AGT assessed as cell death after 24 hrs by CCK8 assay; assay type: functional, SF-126; method in brief: as §2
[20] = Cytotoxicity against human SF763 cells expressing high level of AGT assessed as cell survival after 24 hrs by CCK8 assay in presence of O6-BG; assay type: functional, cell-based; conditions: SF763, 24 h
Method in brief: (§5)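 Cells were seeded at 5000 cells/well and grown 24 h. They were pretreated 2 h with O6-BG at 20 µM final, then switched to fresh medium holding ACNU or BCNU at various concentrations for 24 h. Read-out: CCK8 (10%, 3 h), absorbance 450 nm. Survival expressed relative to untreated cells after blank subtraction. Mean ± SD, ≥3 independent experiments.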

[21] = Cytotoxicity against human SF-767 cells expressing moderate level of AGT assessed as cell survival after 24 hrs by CCK8 assay in presence of O6-BG; conditions: SF767, 24 h
[22] = Half life of compound in serum containing medium; assay type: ADME
Method in brief: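 Compound at 0.1 mM final (from DMSO stock) in MEM-EBSS with 10% FBS, penicillin/streptomycin, incubated 37 °C up to 8 h. Aliquots precipitated with equal volume acetonitrile, centrifuged, supernatant run on HPLC-UV. C18 column, 50% 50 mM ammonium acetate pH 4.5 / 50% methanol, 1.0 mL/min. Half-life read from degradation curve.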

[23] = Cytotoxicity against human SF126 cells expressing low level of AGT assessed as cell survival after 24 hrs by CCK8 assay in presence of O6-BG; assay type: functional, cell-based; conditions: SF-126, 24 h; method in brief: as §5

With `Nc1nc(OCc2cccc(CN=C=O)c2)c2nc[nH]c2n1` the Drug metabolism [1] was “metabolite_detected”, the Retention_time [2] was 16.25 min and the Drug metabolism [3] was “metabolite_detected”.

In the case of `Nc1nc(OCc2cccc(CNC(=O)N(CCCl)N=O)c2)c2nc[nH]c2n1`, the IC50 [4] is reported as 50 µM, the Retention_time [5] is reported as 23.93 min and the “Ratio IC50” value (SF-126) is reported as over 6. It also gave a half-life [6] of 18 min, a half-life [7] of 30 min and an Activity [8] of 267 fmol. The IC50 [9] was 25 µM, the Activity (Calf thymus DNA [10]) was 10300 fmol and the Activity (Calf thymus DNA [11]) was 6100 fmol. For the same compound, the Activity [12] was 713 fmol, the Activity (Calf thymus DNA [13]) was “Dose-dependent effect” and the Activity (Calf thymus DNA [14]) was 3880 fmol. The Activity [15] was 787 fmol and the IC50 [16] was 35 µM.

In the case of `NCc1cccc(COc2nc(N)nc3nc[nH]c23)c1`, the mortality [17] is reported as under 3%, the Drug metabolism [1] is reported as “metabolite_detected” and the mortality [18] is reported as under 3%. For the same compound, the Retention_time [2] was 13.85 min, the Drug metabolism [3] was “metabolite_detected” and the mortality [19] was under 3%.

In the case of `O=NN(CCCl)C(=O)NCCCl` [CARMUSTINE], the IC50 [4] is reported as 20 µM, the IC50 [20] is reported as 55 µM and the IC50 [21] is reported as 30 µM. It also gave a half-life [22] of 15 min, an Activity [8] of 145 fmol and an IC50 [9] of 45 µM. For the same compound, the IC50 [23] was 25 µM, the Activity (Calf thymus DNA [10]) was 24300 fmol and the Activity (Calf thymus DNA [11]) was 13600 fmol. For the same compound, the Activity [12] was 224 fmol, the Activity (Calf thymus DNA [14]) was 6160 fmol and the Activity [15] was 342 fmol. The IC50 [16] was 100 µM.

`Cc1ncc(CNC(=O)N(CCCl)N=O)c(N)n1` [NIMUSTINE] showed an IC50 [4] of 320 µM, an IC50 [20] of 1000 µM and an IC50 [21] of 400 µM. The Activity [8] was 172 fmol, the IC50 [9] was 500 µM and the IC50 [23] was 310 µM. The Activity (Calf thymus DNA [10]) was 34900 fmol, the Activity (Calf thymus DNA [11]) was 16800 fmol and the Activity [12] was 447 fmol. The Activity (Calf thymus DNA [14]) was 8750 fmol, the Activity [15] was 568 fmol and the IC50 [16] was over 1000 µM.
